Experimental data published in ChEMBL document CHEMBL4387722.

Key:
[1] = target: T1, Tyrosine-protein phosphatase non-receptor type 5 (Homo sapiens, UniProt P54829); test: Inhibition of human PTPN5 expressed in Escherichia coli Rosetta 2 (DE3) using pNPP as substrate after 45 mins by spectrophotometric method
T1 sequence (P54829 whole entry): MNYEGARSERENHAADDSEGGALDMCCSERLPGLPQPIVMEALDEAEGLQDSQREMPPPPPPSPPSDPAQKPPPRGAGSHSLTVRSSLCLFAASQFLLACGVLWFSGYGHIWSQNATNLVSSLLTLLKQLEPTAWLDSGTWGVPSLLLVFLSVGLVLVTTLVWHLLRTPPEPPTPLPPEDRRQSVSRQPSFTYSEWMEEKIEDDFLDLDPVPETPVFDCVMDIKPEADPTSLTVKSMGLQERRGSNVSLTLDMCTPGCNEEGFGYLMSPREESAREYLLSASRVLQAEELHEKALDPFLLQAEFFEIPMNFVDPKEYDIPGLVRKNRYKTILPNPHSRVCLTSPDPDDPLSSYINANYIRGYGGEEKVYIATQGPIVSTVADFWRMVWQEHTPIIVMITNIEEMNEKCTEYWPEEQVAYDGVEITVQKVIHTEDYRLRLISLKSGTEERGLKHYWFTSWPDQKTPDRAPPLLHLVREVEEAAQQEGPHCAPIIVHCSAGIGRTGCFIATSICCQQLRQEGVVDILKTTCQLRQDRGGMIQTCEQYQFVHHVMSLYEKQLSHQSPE

[2] = target: T2, Tyrosine-protein phosphatase non-receptor type 2 (Homo sapiens, UniProt P17706); test: Inhibition of human PTPN2 expressed in Escherichia coli Rosetta 2 (DE3) using pNPP as substrate after 45 mins by spectrophotometric method
T2 sequence (P17706 whole entry): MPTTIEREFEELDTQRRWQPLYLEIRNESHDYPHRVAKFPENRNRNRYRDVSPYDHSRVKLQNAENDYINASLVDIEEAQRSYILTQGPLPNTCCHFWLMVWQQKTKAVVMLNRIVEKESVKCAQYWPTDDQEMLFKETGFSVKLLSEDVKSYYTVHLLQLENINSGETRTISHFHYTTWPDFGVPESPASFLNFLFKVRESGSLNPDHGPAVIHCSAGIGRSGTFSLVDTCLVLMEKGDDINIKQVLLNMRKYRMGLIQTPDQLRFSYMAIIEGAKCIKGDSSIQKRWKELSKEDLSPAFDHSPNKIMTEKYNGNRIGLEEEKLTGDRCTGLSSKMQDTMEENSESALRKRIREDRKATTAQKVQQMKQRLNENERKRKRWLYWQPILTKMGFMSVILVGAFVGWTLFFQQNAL

HSP60/HSP10 = HSP60/HSP10 (Homo sapiens, UniProt P10809); test: Inhibition of human HSP60 expressed in Escherichia coli Rosetta 2(DE3)/human HSP10 expressed in Escherichia coli Rosetta 2(DE3) pLysS cells assessed as reduction in HSP60/HSP10-mediated denatured pig heart mitochondrial MDH refolding by measuring MDH enzyme activity using sodium mesoxalate as substrate after 40 to 60 mins by spectrometric analysis
Chain of HSP60/HSP10 (P10809 whole entry): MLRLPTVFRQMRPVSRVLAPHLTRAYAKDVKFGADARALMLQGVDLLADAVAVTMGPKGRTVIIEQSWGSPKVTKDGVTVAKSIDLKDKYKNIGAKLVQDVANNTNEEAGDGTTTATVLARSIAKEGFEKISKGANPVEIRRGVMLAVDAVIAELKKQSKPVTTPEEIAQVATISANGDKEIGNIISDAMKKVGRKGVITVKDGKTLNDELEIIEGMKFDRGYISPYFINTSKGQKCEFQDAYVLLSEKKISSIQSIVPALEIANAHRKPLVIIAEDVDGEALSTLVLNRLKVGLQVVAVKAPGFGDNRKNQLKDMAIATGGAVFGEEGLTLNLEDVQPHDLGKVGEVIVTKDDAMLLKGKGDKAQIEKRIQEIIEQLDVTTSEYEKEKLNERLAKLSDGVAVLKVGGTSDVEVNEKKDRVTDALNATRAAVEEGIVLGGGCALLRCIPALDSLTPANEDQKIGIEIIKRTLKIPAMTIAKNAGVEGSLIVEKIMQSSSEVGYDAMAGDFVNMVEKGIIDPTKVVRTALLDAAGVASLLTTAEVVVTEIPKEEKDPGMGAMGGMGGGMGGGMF
Chain of HSP60/HSP10 (P61604 whole entry, further chain): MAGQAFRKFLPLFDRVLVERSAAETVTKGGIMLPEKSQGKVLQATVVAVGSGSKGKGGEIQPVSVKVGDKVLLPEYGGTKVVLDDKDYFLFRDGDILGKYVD

[3] = test system: Mycobacterium tuberculosis; test: Antitubercular activity against Mycobacterium tuberculosis H37Rv after 5 days; format: functional, organism-based; conditions: 120 h
E. coli GroEL/ES = E. coli GroEL/ES (Escherichia coli, UniProt P0A6F5); test: Inhibition of Escherichia coli GroEL expressed in Escherichia coliDH5alpha/Escherichia coli GroES expressed in Escherichia coli BL21 (DE3) assessed as reduction in GroEL/GroES-mediated denatured pig heart mitochondrial MDH refolding by measuring MDH enzyme activity using sodium mesoxalate as substrate after 20 to 40 mins by spectrometric analysis
Chain of E. coli GroEL/ES (P0A6F5 whole entry, looked up): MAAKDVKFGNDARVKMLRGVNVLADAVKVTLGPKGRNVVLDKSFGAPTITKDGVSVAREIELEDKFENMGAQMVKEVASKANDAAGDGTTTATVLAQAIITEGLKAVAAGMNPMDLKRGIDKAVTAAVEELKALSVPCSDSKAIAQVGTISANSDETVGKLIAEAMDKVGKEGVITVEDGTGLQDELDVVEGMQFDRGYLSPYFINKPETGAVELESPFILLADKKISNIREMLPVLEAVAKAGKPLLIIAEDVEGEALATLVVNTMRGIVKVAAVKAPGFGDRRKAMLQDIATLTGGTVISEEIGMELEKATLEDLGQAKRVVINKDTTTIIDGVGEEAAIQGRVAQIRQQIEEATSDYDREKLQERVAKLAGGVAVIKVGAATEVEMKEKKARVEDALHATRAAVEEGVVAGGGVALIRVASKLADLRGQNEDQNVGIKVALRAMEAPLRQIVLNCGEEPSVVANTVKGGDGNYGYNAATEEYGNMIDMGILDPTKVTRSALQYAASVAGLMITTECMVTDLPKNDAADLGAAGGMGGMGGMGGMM

[4] = target: T3, Tyrosine-protein phosphatase non-receptor type 1 (Homo sapiens, UniProt P18031); test: Inhibition of human PTPN1 expressed in Escherichia coli Rosetta 2 (DE3) using pNPP as substrate after 45 mins by spectrophotometric method
T3 sequence (P18031 whole entry): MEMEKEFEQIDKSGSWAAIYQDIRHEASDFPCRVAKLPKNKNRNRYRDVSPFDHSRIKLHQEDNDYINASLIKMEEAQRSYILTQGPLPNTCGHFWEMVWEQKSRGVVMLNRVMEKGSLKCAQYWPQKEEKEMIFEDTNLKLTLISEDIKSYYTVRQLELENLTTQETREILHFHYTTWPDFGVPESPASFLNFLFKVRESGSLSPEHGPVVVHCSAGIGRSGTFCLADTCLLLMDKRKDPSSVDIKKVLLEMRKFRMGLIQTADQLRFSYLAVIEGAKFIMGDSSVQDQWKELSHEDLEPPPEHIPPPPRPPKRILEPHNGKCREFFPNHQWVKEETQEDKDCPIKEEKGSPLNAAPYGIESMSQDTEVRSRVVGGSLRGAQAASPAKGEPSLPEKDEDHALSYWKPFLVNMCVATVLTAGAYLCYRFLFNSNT

[5] = Selectivity ratio of IC50 for inhibition of human HSP60 expressed in Escherichia coli Rosetta 2(DE3)/human HSP10 expressed in Rosetta 2(DE3) pLysS cells to IC50 for inhibition of Escherichia coli GroEL expressed in Escherichia coli DH5alpha/Escherichia coli GroES expressed in Escherichia coli BL21 (DE3)
Summary of the method: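 Ratio of IC50s from two analogous chaperonin-mediated refolding assays: human HSP60/10 and E. coli GroEL/ES each refold denatured malate dehydrogenase (dMDH). Refolding is followed through the recovered MDH enzymatic activity in a coupled read-out. IC50s come from dose-response testing. GroEL subunits are at 700 nM in the GroEL/ES assay.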

[6] = test system: Mycobacterium tuberculosis; test: Antitubercular activity against Mycobacterium tuberculosis H37Rv after 5 days at 200 uM relative to control; format: functional; conditions: 120 h
Summary of the method: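 M. tuberculosis grown in liquid culture with compound at a fixed 200 μM for 5 days. Growth inhibition expressed as percent of control.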

[7] = target: T4, Phosphotyrosine protein phosphatase (Mycobacterium tuberculosis, UniProt A0A045ISB3); test: Inhibition of Mycobacterium tuberculosis His-tagged PtpB expressed in Escherichia coli Rosetta 2 (DE3) using pNPP as substrate after 30 mins by spectrophotometric method
T4 sequence (A0A045ISB3 whole entry): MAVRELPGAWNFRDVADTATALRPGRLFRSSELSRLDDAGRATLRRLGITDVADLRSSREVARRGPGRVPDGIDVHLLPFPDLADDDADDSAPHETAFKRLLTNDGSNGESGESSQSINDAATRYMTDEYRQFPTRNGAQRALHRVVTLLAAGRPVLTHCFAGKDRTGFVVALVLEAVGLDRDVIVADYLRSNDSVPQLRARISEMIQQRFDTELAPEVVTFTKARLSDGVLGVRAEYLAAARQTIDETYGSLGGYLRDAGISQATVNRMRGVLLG

[8] = Selectivity index, ratio of IC50 for human PTPN1 to IC50 for Mycobacterium tuberculosis PtpB

| SMILES | IC50 [1] [µM] | IC50 [2] [µM] | IC50 (HSP60/HSP10) [µM] | EC50 [3] [µM] | IC50 (E. coli GroEL/ES) [µM] | IC50 [4] [µM] | Ratio IC50 [5] | inhibition at 200 µM [6] [%] | IC50 [7] [µM] | Ratio IC50 [8] |
| --- | --- | --- | --- | --- | --- | --- | --- | --- | --- | --- |
| O=S(=O)(Nc1ccc(-c2nc3cc(NS(=O)(=O)c4ccc(F)cc4)ccc3o2)cc1)c1ccc(F)cc1 | 23 | 28 | 67 | 66 | 3.3 | 27 | 20 | 48 | 18 | 1.3 |
| O=S(=O)(Nc1ccc(-c2nc3cc(NS(=O)(=O)c4ccc(O)cc4)ccc3o2)cc1)c1ccc(O)cc1 | 35 | 75 | 14 | 94 | 0.23 | 27 | 61 | 66 | 12 | 2.3 |
| O=S(=O)(Nc1ccc(-c2nc3cc(NS(=O)(=O)c4cccs4)ccc3o2)cc1)c1cccs1 | 33 | 41 | 40 | 34 | 5.5 | 31 | 7.3 | 59 | 12 | 2.6 |
| CS(=O)(=O)Nc1ccc(-c2nc3cc(NS(=O)(=O)c4ccc(Cl)s4)ccc3o2)cc1 | 52 | 95 | 43 | 66 | 14 | 52 | 3.1 | 74 | 37 | 1.4 |
| O=S(=O)(Nc1ccc2oc(-c3ccc(NS(=O)(=O)c4cccc5nonc45)cc3)nc2c1)c1ccc(Cl)s1 | 24 | 28 | 13 | 58 | 9.3 | 15 | 1.4 | 46 | 5.9 | 2.5 |
| O=S(=O)(Nc1ccc(-c2nc3cc(NS(=O)(=O)c4ccccc4O)ccc3o2)cc1)c1ccccc1O | 25 | 39 | 18 | 63 | 7.7 | 23 | 2.3 | 79 | 2.3 | 10 |
| N#Cc1ccc(S(=O)(=O)Nc2ccc(-c3nc4cc(NS(=O)(=O)c5ccc(C#N)cc5)ccc4o3)cc2)cc1 | 27 | 35 | 49 | 43 | 35 | 37 | 1.4 | 95 | 12 | 2.3 |
| O=S(=O)(Nc1ccc2oc(-c3ccc(NS(=O)(=O)c4ccc(Cl)s4)cc3)nc2c1)c1cccs1 | 23 | 31 | 9.1 | 36 | 4 | 13 | 2.3 | 52 | 5.1 | 2.5 |
| O=S(=O)(Nc1ccc(-c2nc3cc(NS(=O)(=O)c4ccccc4)ccc3o2)cc1)c1ccccc1 | 23 | 29 to 31 | 80 | 28 | 4 | 24 | 20 | 76 | 18 | 1.3 |
| NCc1ccc(S(=O)(=O)Nc2ccc3oc(-c4ccc(NS(=O)(=O)c5ccc(Cl)s5)cc4)nc3c2)cc1 | 62 | 61 | 37 | 59 | 4.6 | 42 | 8 | 91 | 4.4 | 9.5 |
| O=S(=O)(Nc1ccc(-c2nc3cc(NS(=O)(=O)c4ccccc4F)ccc3o2)cc1)c1ccccc1F | 26 | 31 | 57 | 45 | 20 | 36 | 2.9 | 54 | 16 | 1.6 |
| O=S(=O)(Nc1ccc(-c2nc3cc(NS(=O)(=O)c4cccc(O)c4)ccc3o2)cc1)c1cccc(O)c1 | 47 | 84 | 17 | 84 | 0.97 | 38 | 18 | 80 | 1.5 | 25 |
| O=S(=O)(Nc1ccc2oc(-c3ccc(NS(=O)(=O)c4ccc(Cl)s4)cc3)nc2c1)c1ccccc1 | 24 | 28 | 9 | 40 | 5.6 | 14 | 1.6 | 72 | 8.8 | 1.6 |
